Among the data in ChEMBL document CHEMBL2380254, “Optimization of tocotrienols as antiproliferative and antimigratory leads” (Eur J Med Chem, 2013) are GI50, growth and IC50 values, retold here.

One assay deals with SN12C. Briefly: Growth inhibition of human SN12C cells after 48 hrs by sulforhodamine B assay. The assay is classed as functional. The method, boiled down:
(§1)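 NCI-60 five-dose screen. Cells were grown in RPMI 1640 with 5% FBS and 2 mM L-glutamine, plated at 5000–40,000 cells/well and incubated 24 h before dosing, with T0 plates TCA-fixed. DMSO stocks were diluted to doses of […] and exposed 48 h at 37 °C, 5% CO2. Cells were fixed with cold TCA (final 10%, 60 min, 4 °C), stained with 0.4% SRB in 1% acetic acid for 10 min, solubilized in 10 mM trizma base and read at 515 nm. GI50 is where 100×(T−T0)/(C−T0)=50.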

For another assay, the system named is TK-10. As to the kind of experiment: Growth inhibition of human TK10 cells assessed as cell growth at 10 uM after 48 hrs by sulforhodamine B assay. The assay is classed as functional. Conditions: TK-10, 48 h, read-out: Activity. In short, it runs like this: (§2)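 Single-dose NCI-60 test at 10 µM. Cells were grown in RPMI 1640 with 5% FBS and 2 mM L-glutamine, preincubated 24 h, with T0 plates TCA-fixed. Exposure was 48 h at 37 °C, 5% CO2. Cells were fixed with cold TCA (final 10%, 4 °C, 60 min), stained with SRB and read at 515 nm. Percent growth was taken relative to T0 and untreated control; negative values denote cell kill.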

Another assay has as its system HCT-15. Briefly: Growth inhibition of human HCT15 cells after 48 hrs by sulforhodamine B assay. The assay is classed as functional. Conditions: HCT-15, 48 h. In short, it runs like this: (§3)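 NCI-60 screen: cells in RPMI 1640 with 5% FBS and 2 mM glutamine, 5000–40,000 cells/well, preincubated 24 h. Five concentrations (10-fold dilutions; 100 to 0.001 µM) applied for 48 h at 37 °C. TCA fixation, SRB stain, absorbance at 515 nm. Time-zero plates included; GI50 where 100×(T−T0)/(C−T0)=50.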

The test system of the next assay is U-251. As to the kind of experiment: Growth inhibition of human U251 cells assessed as cell growth at 10 uM after 48 hrs by sulforhodamine B assay. The assay is classed as functional. Conditions: U-251, 48 h, read-out: Activity. In short, it runs like this: as §2
In general terms: In SRB staining, fixed cells bind dye roughly in proportion to their protein.

A further assay deals with IGROV-1. As to the kind of experiment: Growth inhibition of human IGROV1 cells assessed as cell growth at 10 uM after 48 hrs by sulforhodamine B assay. It is filed as functional. Conditions: IGROV-1, 48 h, read-out: Activity. The method, boiled down:
(§4)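 NCI-60 single-dose screen at 10 µM: cells in RPMI 1640 with 5% FBS, preincubated 24 h, then exposed 48 h at 37 °C. TCA fixation (16% final for suspension cells), SRB staining, absorbance 515 nm. Percent growth relative to time-zero and untreated control plates; negative values indicate cell kill.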

In assay [1] the test system is KM12. Briefly: Growth inhibition of human KM12 cells assessed as cell growth at 10 uM after 48 hrs by sulforhodamine B assay. The assay is classed as functional. Conditions: KM12, 48 h, read-out: Activity. The method, boiled down: as §4
Another assay has as its system K562. As to the kind of experiment: Growth inhibition of human K562 cells assessed as cell growth at 10 uM after 48 hrs by sulforhodamine B assay. Conditions: K562, 48 h, read-out: Activity. The assay is classed as functional. In short, it runs like this: as §4
Assay [2] has as its system SF-295. As to the kind of experiment: Growth inhibition of human SF295 cells assessed as cell growth at 10 uM after 48 hrs by sulforhodamine B assay. It is filed as functional. The settings on record: SF-295, 48 h, read-out: Activity. In short, it runs like this:
(§5)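 Single-dose NCI-60 screen: adherent cells in RPMI 1640 with 5% FBS were exposed to 10 µM for 48 h at 37 °C after a 24 h preincubation. They were fixed in situ with cold TCA (10% final), stained with 0.4% SRB in 1% acetic acid, solubilized in 10 mM Tris base, and read at 515 nm. Percent growth was taken relative to time-zero and control plates.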

In a further assay the test system is HCT-116. Briefly: Growth inhibition of human HCT116 cells assessed as cell growth at 10 uM after 48 hrs by sulforhodamine B assay. Conditions: HCT-116, 48 h, read-out: Activity. It is filed as functional. The method, boiled down: as §4
Assay [3] deals with T47D. As to the kind of experiment: Growth inhibition of human T47D cells assessed as cell growth at 10 uM after 48 hrs by sulforhodamine B assay. The assay is classed as functional. The settings on record: read-out: Activity. In short, it runs like this:
as §2

Another assay has as its system PC-3. Briefly: Growth inhibition of human PC3 cells after 48 hrs by sulforhodamine B assay. The assay is classed as functional. Conditions: PC-3, 48 h. The method, boiled down: (§6)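 NCI-60 panel cells grown in RPMI 1640 with 5% FBS and 2 mM L-glutamine, seeded at 5000–40,000 cells/well and preincubated 24 h. Five 10-fold dilutions (0.001–100 µM) from DMSO stocks were added for 48 h at 37 °C. Adherent cells were fixed with cold TCA (10% final) for 60 min at 4 °C, stained with 0.4% SRB, and read at 515 nm. GI50 was set where 100×(T−T0)/(C−T0)=50.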

In another assay the test system is MCF7. As to the kind of experiment: Growth inhibition of human MCF7 cells assessed as cell growth at 10 uM after 48 hrs by sulforhodamine B assay. It is filed as functional. The settings on record: MCF7, 48 h, read-out: Activity. The method, boiled down:
as §5

Another assay relates to NCI-H460. As to the kind of experiment: Growth inhibition of human NCI-H460 cells after 48 hrs by sulforhodamine B assay. It is filed as functional. Conditions: NCI-H460, 48 h. The method, boiled down:
as §6

Assay [4] deals with SF-295. Briefly: Growth inhibition of human SF295 cells after 48 hrs by sulforhodamine B assay. The settings on record: SF-295, 48 h. The assay is classed as functional. In short, it runs like this: as §6
Assay [5] has as its system T47D. Briefly: Growth inhibition of human T47D cells after 48 hrs by sulforhodamine B assay. It is filed as functional. The method, boiled down:
as §1

For assay [6], the system named is NCI-H226. As to the kind of experiment: Growth inhibition of human NCI-H226 cells assessed as cell growth at 10 uM after 48 hrs by sulforhodamine B assay. Conditions: NCI-H226, 48 h, read-out: Activity. The assay is classed as functional. The method, boiled down: as §5
The nature of assay [7]: Antiproliferative activity against mouse +SA cells by MTT assay. The assay is classed as functional, cell-based. The settings on record: +SA cell. The method, boiled down: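 Mouse +SA mammary epithelial cells in serum-free DMEM/F12 with BSA, transferrin, insulin and EGF. Compounds from DMSO stock conjugated to BSA (overnight, 37 °C); 0–40 µM, final DMSO <0.1%. MTT 0.42 mg/mL for 4 h at 37 °C, isopropanol solubilization, OD 570 nm. Cell number from a standard curve; IC50 by non-linear regression.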
On the technique in general: Tetrazolium assays rely on reduction of a dye to a coloured formazan, in cell work by metabolically active cells.

Assay [8] relates to NCI-H226. Briefly: Growth inhibition of human NCI-H226 cells after 48 hrs by sulforhodamine B assay. It is filed as functional. Conditions: NCI-H226, 48 h. In short, it runs like this:
as §6

For the next assay, the system named is SK-MEL-2. Briefly: Growth inhibition of human SK-MEL-2 cells after 48 hrs by sulforhodamine B assay. The assay is classed as functional. The settings on record: SK-MEL-2, 48 h. The method, boiled down:
as §6

The nature of assay [9]: Growth inhibition of human NCI-ADR-RES cells after 48 hrs by sulforhodamine B assay. It is filed as functional. The method, boiled down: as §6
A further assay deals with RPMI-8226. Briefly: Growth inhibition of human RPMI8226 cells after 48 hrs by sulforhodamine B assay. It is filed as functional. The settings on record: RPMI-8226, 48 h. The method, boiled down: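 NCI-60 suspension lines in RPMI 1640 with 5% FBS and 2 mM L-glutamine, preincubated 24 h. A five-concentration 10-fold series (0.001–100 µM) was given for 48 h at 37 °C. Settled cells were fixed with 80% TCA (16% final), stained with SRB, and read at 515 nm. GI50 was taken where 100×(T−T0)/(C−T0)=50, with T0 plates fixed at drug addition.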

The test system of assay [10] is KM12. Briefly: Growth inhibition of human KM12 cells after 48 hrs by sulforhodamine B assay. The assay is classed as functional. The settings on record: KM12, 48 h. The method, boiled down:
as §3

A further assay has as its system DU-145. Briefly: Growth inhibition of human DU145 cells assessed as cell growth at 10 uM after 48 hrs by sulforhodamine B assay. The assay is classed as functional. The settings on record: DU-145, 48 h, read-out: Activity. The method, boiled down:
as §4

`CC(C)=CCC/C(C)=C/CC/C(C)=C/CC[C@]1(C)CCc2c3c(cc(C)c2O1)OCN(CCCCCO)C3`: the 50% growth inhibitory concentration (GI50) in the assay on SN12C stood at 5560 nM; in the assay with HCT-15 it was 6240 nM; in the assay on PC-3, 5710 nM; in the assay with NCI-H460, 5180 nM; in the assay on SF-295 [4] it was 6120 nM; with T47D [5] it was 6170 nM. The GI50 in the assay with NCI-H226 [8] was 6190 nM; in the assay with SK-MEL-2, 7470 nM; in assay [9], 5890 nM; in the assay on RPMI-8226 it was 9910 nM; with KM12 [10], 7410 nM. For the same compound, the growth at 10 µM is 76.3% with TK-10; -19.9% in the assay on U-251; 53.1% in the assay on IGROV-1; 13% in the assay with KM12 [1]; -35% with K562; 103% with SF-295 [2]. The growth at 10 µM was -89.6% with HCT-116; 59.5% in the assay with T47D [3]; -63.6% with MCF7; 98.4% in the assay on NCI-H226 [6]; 37.2% in the assay on DU-145. Moreover, in assay [7], 700 nM corresponded to half-maximal inhibition (IC50).
`CC(C)=CCC/C(C)=C/CC/C(C)=C/CC[C@]1(C)CCc2c3c(cc(C)c2O1)OCN(CCCO)C3`: the GI50 is 1670 nM in the assay on SN12C; 1970 nM with HCT-15; 1630 nM with PC-3; 1930 nM with NCI-H460; 1760 nM in the assay on SF-295 [4]; 2010 nM in the assay on T47D [5]. Besides, the concentration for 50% growth inhibition (GI50) is 2310 nM in the assay with NCI-H226 [8]; 2270 nM in the assay on SK-MEL-2; 1960 nM in assay [9]; 2160 nM in the assay with RPMI-8226; 2100 nM with KM12 [10]. Further, the growth at 10 µM with TK-10 was 75.9%; in the assay on U-251 it was -83.4%; in the assay with IGROV-1 it was -6.58%; in the assay on KM12 [1], -77.4%; in the assay on K562, -33.4%; in the assay on SF-295 [2], 74%. Moreover, the growth at 10 µM in the assay on HCT-116 is -85.4%; in the assay with T47D [3] it was -22.1%; in the assay with MCF7 it was -94.2%; with NCI-H226 [6], 98.7%; with DU-145, -13.6%. For the same compound, it took 1800 nM to reach half-maximal inhibition in assay [7] (IC50).
In the case of `COc1ccc(CCN2COc3cc(C)c4c(c3C2)CC[C@@](C)(CC/C=C(\C)CC/C=C(\C)CCC=C(C)C)O4)cc1OC`, the GI50 in the assay with SN12C is 1630 nM; in the assay with HCT-15 it was 1930 nM; in the assay on PC-3, 1870 nM; in the assay on NCI-H460, 2180 nM; in the assay with SF-295 [4] it was 2010 nM; in the assay on T47D [5] it was 1940 nM. The GI50 in the assay on NCI-H226 [8] was 2000 nM; in the assay on SK-MEL-2, 2630 nM; in [9], 2020 nM; with RPMI-8226, 3070 nM; with KM12 [10], 2070 nM. The growth at 10 µM in the assay with TK-10 was 97.7%; in the assay with U-251 it was -71.3%; with IGROV-1 it was 31.8%; in the assay on KM12 [1], -82.6%; in the assay on K562, 3.17%; with SF-295 [2], 99.2%. In addition, the growth at 10 µM was -84% in the assay on HCT-116; 31.2% in the assay with T47D [3]; -65.7% with MCF7; 112% in the assay on NCI-H226 [6]; -4.93% in the assay with DU-145. In addition, the IC50 in [7] came to 870 nM.

The term GI50 denotes the concentration at which growth is held to half of that of the control. Low values mean greater sensitivity of the cells, high ones lower sensitivity of the cells. Usually IC50 stands for the midpoint of a concentration-inhibition curve. Low readings indicate greater potency in that assay, high ones weaker potency in that assay.
